Screens (PubChem)
MIN6 prolif-1: MIN6 beta-cell proliferation induction; MIN6 cells proliferation, ATPlite luminescence, 48 h; cells starved in 0.2% serum; 100% = growth in 10% serum; proliferation, % at 10 µM; actives 0.29% (n = 330,000); AID 2380;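 active means compounds whose signal lies at least 3.5 SD above the mean of all wells on their plate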
Rev-erbA mod: modulators of human Rev-erb alpha DNA binding | P20393 | Rev-erbα–FITC-DNA binding, fluorescence polarization, 90 min | activity, % at 10 µM | actives 0.79% (n = 370,000);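 active means activity above about 14%, limit read from the data; passing the limit was not always enough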
Rce1 inhib: yeast Ras-converting enzyme inhibition; Q03530; yeast membranes, quenched prenylated peptide cleavage fluorescence; calls only; actives 0.27% (n = 290,000); AID 2563;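 active means fall in fluorescence gain of 50% or more versus controls, with final raw signal at or below 3038400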
PG9 binder: binds the HIV-1 gp120 antibody PG9; actives 0.43% (n = 360,000); inhibition, % at 6.7 µM; AID 624416; TR-FRET gp120-PG9 antibody binding; in the data active means inhibition above about 8.5%
Yeast superoxide: lowers age-related superoxide in aged yeast cells. S. cerevisiae aged cells, superoxide DHE fluorescence; active compounds read low. superoxide response (% of plate mean), % at 10 µM. actives 0.18% (n = 330,000). AID 2690;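 active means superoxide response under a set limit, about three screen SD below normal, cut at about 65% in these data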;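 further: yeast aged for seven days with compound at 30 °C before DHE staining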
UCH37 DUB inh: inhibitors of human deubiquitinating enzyme UCH37. Q9Y5K5. purified proteasome/UCH37, Ub-AMC cleavage fluorescence. inhibition, % (concentration not given with the values). actives 0.33% (n = 330,000). AID 588478;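 active means mean inhibition over replicate wells above about 20%, limit read from the data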
Target sequence (Q9Y5K5 whole entry, looked up): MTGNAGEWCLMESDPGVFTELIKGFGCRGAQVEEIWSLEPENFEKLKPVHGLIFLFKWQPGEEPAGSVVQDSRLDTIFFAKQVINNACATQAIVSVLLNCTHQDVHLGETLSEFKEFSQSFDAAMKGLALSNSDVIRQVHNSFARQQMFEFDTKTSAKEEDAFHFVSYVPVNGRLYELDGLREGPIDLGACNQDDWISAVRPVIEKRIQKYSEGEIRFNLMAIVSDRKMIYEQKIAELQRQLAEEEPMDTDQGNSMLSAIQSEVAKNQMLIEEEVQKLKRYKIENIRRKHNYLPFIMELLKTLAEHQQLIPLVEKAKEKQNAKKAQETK
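System: Proteasome-associated human UCH37 deubiquitinase; Input: 0.15 nM proteasome in added enzyme buffer; Also added: Ub-AMC substrate from 1 µM stock; Incubation: 30 min compound-proteasome preincubation then 25 min substrate reaction, room temperature; Detection: fluorescence, ex 355 nm, em 460 nm; Read-out: % inhibition of Ub-AMC cleavage fluorescence; Benchmarks: no-proteasome and no-compound wells.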
MIN6 prolif-2: MIN6 beta-cell replication induction, confirmed; 920 tested, under 10 active; proliferation increase, % at 50 µM; shares compounds with MIN6 prolif-1; MIN6 beta-cell proliferation, ATPlite luminescence, 48 h; cells kept in 0.2% serum; scaled between 0.2% and 10% serum; AID 463095;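 active means proliferation increase above 40% at any of the four tested concentrations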
Hits are given with their value; – = inactive; · = no result shown. A selection: hits, their analogues and other compounds. The true share with any hit is near 1.9%.

SMILES | MIN6 prolif-1 | Rev-erbA mod | Rce1 inhib | PG9 binder | Yeast superoxide | UCH37 DUB inh | MIN6 prolif-2
O=C(CN1CCOCC1)NN=C/C=C/c1ccccc1 | · | · | · | · | · | – | ·
O=C(Nc1ccc(S(=O)(=O)O)cc1)c1ccc2c(c1)S(=O)(=O)c1ccccc1C2=O | 13.6 | – | – | – | – | – | –
CSc1nc(-c2ccc(Cl)cc2)c(C#N)c(=O)[nH]1 | – | – | – | – | – | – | ·
O=C(NCC(=O)N1CCCC(C(F)(F)F)C1)c1ccco1 (centres undefined) | 12.0 | – | · | – | – | – | –
CCOc1ccc(OCc2ccc(C(=O)NCc3ccncc3)o2)cc1 | 4.9 | – | · | – | – | – | –
Oc1c(Cl)cc(Cl)cc1C=NNc1ncc(Br)cn1 | · | · | · | · | · | – | ·
Cc1cc(C(=O)NN=Cc2cn(C)nc2C)c2ccccc2n1 | · | · | · | · | · | – | ·
CCc1ccccc1NC(=O)COC(=O)c1cccs1 | 8.1 | – | – | – | – | – | –
Cc1cc(NC(=O)c2cnn3c(C(F)F)cc(C4CC4)nc23)no1 | 5.5 | – | – | – | – | – | –
COc1ccc(-c2cn[nH]c2-c2ccc(OC)cc2O)cc1 | 9.3 | – | – | – | – | – | –
COCCn1c(=NC(C)=O)sc2cc([N+](=O)[O-])ccc21 | – | – | – | – | – | – | ·
Cc1ccc(S(=O)(=O)N2CCN(C(=O)c3nn(C(C)C)c(=O)c4ccccc34)CC2)cc1C | 5.4 | – | – | – | – | – | –
CCOC(=O)c1c(C)c2c(=O)[nH]cnc2n1-c1ccccc1 | 9.8 | – | – | – | – | – | –
CCCCn1c(SCC(=O)c2cc(OC)ccc2OC)nc2cc(S(N)(=O)=O)ccc21 | 0.0 | – | – | – | – | – | –
Cn1ncc(Cl)c1C(=O)NN=Cc1cccc(OC2CSC2)c1 | · | · | · | · | · | – | ·
Cc1c(NC(=O)C(C)OC(=O)c2sc3ccccc3c2Cl)c(=O)n(-c2ccccc2)n1C (centres undefined) | – | – | – | – | – | – | ·
O=C(NNC1=NCCC1)c1cccc(Br)c1 | 9.7 | · | – | – | – | – | –
O=C1OC(Nc2ccc3c(c2)OCO3)c2ccccc21 (centres undefined) | 5.0 | – | – | – | – | – | –
COc1cccc(C(=O)/C=C2\NCCc3cc(OC)c(OC)cc32)c1 | 16 | – | – | – | – | – | –
Fc1ccc(C2=Nc3cccc4cccc(c34)N2)cc1 | – | – | – | – | – | – | ·
Cc1ccc(NC(=O)c2cc3ccccc3oc2=N)cc1 | – | – | – | – | – | – | ·
CCN1CCCC1CNC(=O)c1csc2c1CCCC2 (centres undefined) | 6.4 | – | – | – | – | – | –
COc1ccc(C=Nn2cnc3scc(-c4cccs4)c3c2=O)cc1OC | · | · | · | · | · | – | ·
Cc1ccccc1NS(=O)(=O)c1ccc(C(=O)NCC(c2ccco2)N(C)C)cc1 (centres undefined) | 12 | – | – | – | – | · | –
O=C(OCC(=O)N1CCCC1)c1cccs1 | 8.1 | – | – | – | – | – | –
SMILES | MIN6 prolif-1 | Rev-erbA mod | Rce1 inhib | PG9 binder | Yeast superoxide | UCH37 DUB inh | MIN6 prolif-2
COCCCNC(=S)NCCCNc1nc2cc3c(cc2cc1C#N)OCO3 | 5.8 | · | – | – | – | – | –
CN(C)c1nc(N(C)C)nc(N(C#N)CCOc2ccccc2)n1 | 9.9 | – | – | – | – | – | –
O=C(COC(=O)c1ccccc1O)NCC1COc2ccccc2O1 (centres undefined) | – | – | · | – | – | – | ·
Cc1cc(C)nc(NC(=O)CSc2nc3cc(Cl)ccc3s2)n1 | – | – | – | – | – | – | ·
COc1cc(OC)cc(-c2nc(-c3cccs3)no2)c1 | 7.7 | – | – | – | – | · | –
C[C@@H](C(=O)Nc1ccc2ccccc2c1)[C@H]1C[C@]1(C)[C@H](NC(=O)OCc1ccccc1)c1ccccc1 | – | – | – | – | – | – | ·
Cc1cc(OCC(=O)N(C)C2CCCCC2)ccc1Cl | – | – | – | – | – | – | ·
CN(C)S(=O)(=O)c1cc([N+](=O)[O-])ccc1N1CCCCCC1 | 12 | – | – | – | – | – | –
COc1cccc(Cn2c(=O)c3[nH]cnc3n(-c3ccccc3C)c2=O)c1 | 14 | – | – | – | – | – | –
